Drawing on ChEMBL document CHEMBL1156068, “Synthesis, pharmacological and antiviral activity of 1,3-thiazepine derivatives” (Eur J Med Chem, 2009), this text covers Activity, EC50 and CC50 for two molecules.

Each structure is given as a SMILES string. pEC50: −log10 of the molar value. Activity calls are given as the source filed them. No cut-off for these calls is given here.

Data set [1] is filed under the species Mus musculus. The experiment in a line: Decrease in body temperature in normothermic Swiss albino mouse within 60 to 120 mins. In kind it is ADME, organism-based. Conditions: in vivo.
Data set [2] concerns Mus musculus. The experiment in a line: Decrease in 5-hydroxytryptophan-induced head twitch in Swiss albino mouse at 200 mg/kg, ip measured for 6 two mins interval. In kind it is functional, organism-based. Further details: dose 200 mg/kg.
Data set [3] deals with Mus musculus. In words: Depression of spontaneous locomotor activity in Swiss albino mouse at 0.1 times LD50, ip dose measured for 30 mins. In kind it is functional, organism-based. Summed up:
(§1)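 Spontaneous locomotion of single male Albino Swiss mice recorded in photoresistor actometers for 30 min. Compound given i.p. at 0.05 or 0.1 LD50 as 0.5% methylcellulose suspension 60 min before test. Vehicle controls. Student's t-test.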

The subject of data set [4] is Human immunodeficiency virus 1. The experiment in a line: Antiviral activity against wild type HIV1 3B infected in human MT4 cells assessed as protection against virus induced cytopathogenicity after 4 days by MTT assay. To be noted: Human immunodeficiency virus 1, 3B, MT4, 96 h. The class given is functional, organism-based. Put shortly:
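MT-4 cells (1×10^4/well) in RPMI with serial compound dilutions were infected with HIV-1 (100 CCID50; m.o.i. 0.01). After 4 days, viability was measured by MTT. EC50 is the concentration giving 50% protection from virus-induced cytopathogenicity. Compounds were prepared as 100 mM DMSO stocks diluted in medium.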

Data set [5] concerns Vesicular stomatitis virus. In words: Antiviral activity against Vesicular stomatitis virus infected in african green monkey Vero76 cells after 2 days by plaque reduction assay. In kind it is functional, organism-based. Conditions: Vero 76. A general note: Plaques are areas of infected cells; plaque reduction assays count them against a control.
The test system of data set [6] is Mus musculus. In words: Antinociceptive activity in Swiss albino mouse assessed as protection against acetic acid-induced abdominal constriction at 200 mg/kg, ip measured for 10 mins by writhing test. In kind it is functional, organism-based. Further details: dose 200 mg/kg. Conditions: Abdomen.
The subject of data set [7] is Mus musculus. In words: Depression of spontaneous locomotor activity in Swiss albino mouse at 0.05 times LD50, ip dose measured for 30 mins. In kind it is functional, organism-based. Put shortly: as §1
Data set [8] can be described thus: Cytotoxicity against human MT4 cells assessed as reduction of cell viability after 96 hrs by MTT assay. The class given is cell-based. Put shortly:
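Exponentially growing, mock-infected MT-4 cells were seeded at 1×10^5 cells mL-1 in RPMI-1640 with 10% FCS and penicillin/streptomycin, with serial compound dilutions. Incubated 96 h at 37 °C, 5% CO2, then viability read by MTT. CC50 is the concentration reducing viability by 50%.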
A general note: Formazan colour is commonly taken as a measure of viable cells.

Data set [9] deals with Mus musculus. In words: Acute toxicity in ip dosed Swiss albino mouse assessed as mortality within 48 hrs. Conditions: in vivo. In kind it is organism-based. Summed up: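 Male Albino Swiss mice (18–30 g) received compound i.p. as a suspension in 0.5% aqueous methylcellulose, 10 mL kg-1. LD50 was calculated by the Litchfield–Wilcoxon method from mortality within 48 h.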

Another data set deals with Vaccinia virus. The experiment in a line: Antiviral activity against Vaccinia virus infected in african green monkey Vero76 cells after 3 days by plaque reduction assay. The class given is functional, organism-based. To be noted: Orthopoxvirus vaccinia; Vero 76.
For a further data set, the system named is Human alphaherpesvirus 1. The experiment in a line: Antiviral activity against HSV1 infected in african green monkey Vero76 cells after 3 days by plaque reduction assay. The class given is functional, organism-based. Conditions: Vero 76. Put shortly:
(§2)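 Vero 76 monolayers (2×10^5 cells/well, overnight) infected to give 50–100 PFU/well. Unadsorbed virus removed, then DMEM with 1% FCS, 0.75% methylcellulose and serial compound dilutions added. Incubated at 37 °C for 3 days (CVB-2, HSV-1) or 5 days (RSV). Fixed and stained with 50% ethanol/0.8% crystal violet in PBS; plaques counted.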

For data set [10], the species on record is Mus musculus. In words: Decrease in body temperature in normothermic Swiss albino mouse within 30 to 90 mins. The class given is ADME, organism-based. Conditions: in vivo.
Data set [11] relates to Mammalian orthoreovirus 1. In words: Antiviral activity against Reo virus type-1 infected in BHK-21 cells assessed as protection against virus induced cytopathogenicity after 3 to 4 days by MTT assay. The class given is functional, organism-based. Put shortly: (§3)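 Monolayers were grown overnight at 37 °C, 5% CO2: MDBK at 3×10^4 cells/well, BHK at 5×10^4 cells/well. Cells infected at m.o.i. 0.01. After 1 h, serial compound dilutions added in MEM with 1% FCS. Viability read by MTT after 3–4 days at 37 °C. EC50 is the concentration giving 50% protection from cytopathogenicity.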

Data set [12] relates to Mus musculus. The experiment in a line: Effect on pentylenetetrazole-induced tonic convulsion in Swiss albino mouse at 200 mg/kg, ip. The class given is functional, organism-based. Further details: dose 200 mg/kg. Summed up:
(§4)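 Mice pretreated i.p. with compound (200 mg kg-1, 0.5% methylcellulose suspension, 60 min), then pentylenetetrazole 110 mg kg-1 s.c. Scored as number of mice with clonic seizures, tonic convulsions, and deaths. Chi-square test with Yates correction.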

A further data set concerns Coxsackievirus B2. In words: Antiviral activity against Coxsackie virus B2 infected in african green monkey Vero76 cells after 3 days by plaque reduction assay. The class given is functional, organism-based. Conditions: Vero 76. Put shortly: as §2
Data set [13] relates to Mus musculus. In words: Effect on motor coordination in Swiss albino mouse at 200 mg/kg, ip by rotarod test. In kind it is ADME, organism-based. Set-up: dose 200 mg/kg, route intraperitoneal. To be noted: in vivo. (The rotarod test checks motor coordination on a turning rod.)
The test system of data set [14] is Respiratory syncytial virus. In words: Antiviral activity against Respiratory syncytial virus infected in african green monkey Vero76 cells after 5 days by plaque reduction assay. In kind it is functional, organism-based. To be noted: Vero 76. Put shortly: as §2
For data set [15], the system named is Mus musculus. In words: Effect on pentylenetetrazole-induced clonic seizures in Swiss albino mouse at 200 mg/kg, ip. In kind it is functional, organism-based. Set-up: dose 200 mg/kg. Put shortly:
as §4

Data set [16] deals with Mus musculus. The experiment in a line: Effect on motor coordination in Swiss albino mouse at 200 mg/kg, ip by chimney test. In kind it is ADME, organism-based. Set-up: dose 200 mg/kg, route intraperitoneal. Conditions: in vivo.
Data set [17] has as its system Mus musculus. In words: Effect on amphetamine-induced hyperactivity in Swiss albino mouse at 5 mg/kg, sc administered 30 mins before amphetamine challenge. Further details: dose 5 mg/kg. In kind it is functional, organism-based. Put shortly:
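Mice received compound i.p. (0.1 LD50, 0.5% methylcellulose suspension) 60 min before test. Amphetamine 5 mg kg-1 s.c. was given 30 min before test. Locomotion of single male Albino Swiss mice recorded in photoresistor actometers for 30 min. Vehicle controls. Student's t-test.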

The test system of data set [18] is Bovine viral diarrhea virus 1. In words: Antiviral activity against Bovine viral diarrhea virus infected in MDBK cells assessed as protection against virus induced cytopathogenicity after 3 to 4 days by MTT assay. The class given is functional, organism-based. Put shortly: as §3
Another data set deals with Yellow fever virus. The experiment in a line: Antiviral activity against Yellow fever virus infected in BHK-21 cells assessed as protection against virus induced cytopathogenicity after 3 to 4 days by MTT assay. In kind it is functional, organism-based. Put shortly:
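BHK cells were seeded at 5 × 10^4 per well and grown overnight to monolayers, then infected at m.o.i. 0.01 in serum-free medium. One hour later, MEM Earle's with 1% FCS (final) and serial compound dilutions were added. After 3–4 days at 37 °C, viability was read by MTT. EC50 is the concentration giving 50% protection from virus-induced cytopathogenicity.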

The test system of a further data set is Poliovirus 1. The experiment in a line: Antiviral activity against Poliovirus type 1 Sabin infected in african green monkey Vero76 cells after 2 days by plaque reduction assay. In kind it is functional, cell-based. Conditions: Vero 76.

As usually defined, the pEC50 is the negative decadic logarithm of the EC50, by convention in mol/L. As usually defined, the CC50 is the concentration that lowers cell viability or growth by half. Turning to `CC(C)C12C=CC(C)(CC1)C1C(=O)N(N3CCCCS/C3=N\c3ccc(Cl)c(Cl)c3)C(=O)C12` (centres undefined), the Activity result in the data set filed under Mus musculus [1] is “Toxic”; in the data set with Mus musculus [9] it was “Active”; in the data set listed under Mus musculus [10], “Toxic”; in the data set on Mus musculus [13] it was “Non-toxic”; in the data set on Mus musculus [16], “Non-toxic”. Also, the result in the data set with Mus musculus [2] and in the data set with Mus musculus [3] was Active. Further, the pEC50 in [4] is less than 4.00. The outcome (in data set [5]; in the data set with Mus musculus [6]; in the data set on Mus musculus [7]; in the data set on Vaccinia virus; in the data set on Human alphaherpesvirus 1; in data set [11]) was inactive. In addition, the outcome (in the data set on Mus musculus [12]; in the data set with Coxsackievirus B2; in data set [14]; in the data set with Mus musculus [15]; in the data set on Mus musculus [17]; in [18]) was inactive. Moreover, the outcome in the data set on Yellow fever virus and in the data set on Poliovirus 1 was inactive. In data set [8], the half-maximal cytotoxic concentration (CC50) at 96 h is more than 100 µM.
Consider `CC1=CC2C(C(C)C)CC1C1C(=O)N(N3CCCCS/C3=N\c3ccc(C)cc3)C(=O)C21` (centres undefined), for which the Activity entry in the data set listed under Mus musculus [1] was “Toxic”; in the data set with Mus musculus [9], “Active”; in the data set filed under Mus musculus [10], “Toxic”; with Mus musculus [13], “Non-toxic”; in the data set on Mus musculus [16] it was “Non-toxic”. Besides, the outcome (in the data set with Mus musculus [2]; in data set [5]; with Mus musculus [6]; in the data set on Mus musculus [7]; in the data set on Vaccinia virus; in the data set with Human alphaherpesvirus 1) was inactive. Also, the outcome (in data set [11]; with Mus musculus [12]; in the data set with Coxsackievirus B2; in data set [14]; in the data set on Mus musculus [15]; with Mus musculus [17]) was inactive. Further, the result (in data set [18]; in the data set on Yellow fever virus; with Poliovirus 1) was inactive. The outcome in the data set with Mus musculus [3] was Active.
